# Screening results (PubChem)
# In the library only some 3.7% were active in any assay of this set; here they are far more common.
# Kir21 block = inhibitors of mouse Kir2.1 inward-rectifier potassium channel; P35561; HEK293-Kir2.1, FluxOR thallium flux fluorescence; stronger effect = lower value; B-score at 10 µM; 310,000 tested, 0.85% active; AID 1672;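 active = fluorescence ratio B-score at or below minus 3 SD of library scores, with starting-brightness B-score within 2 SD, cut at about -4.2 in these data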;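 also: channel flux triggered by added potassium and thallium sulfate stimulus; B-score of peak minus minimum fluorescence over baseline after thallium stimulus; more negative B-score means stronger Kir2.1 block with less thallium influx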
# KCNK3 block = human KCNK3 channel inhibition, primary screen; O14649; B-score at 10 µM; CHO-KCNK3 thallium flux, FluxOR fluorescence; stronger effect = lower value; AID 602410; 340,000 tested, 0.84% active;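 active = B-score under library mean minus 4 SD, starting fluorescence ratio at most library mean plus 5 SD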;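 also: more negative B-score means stronger inhibition of thallium flux through KCNK3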
# KCNK9 block = human KCNK9 channel inhibition; HEK293 KCNK9, FluxOR thallium flux fluorescence; stronger effect = lower value; Q9NPC2; B-score at 10 µM; 310,000 tested, 1.2% active; AID 488922;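 active = ratio B-score over 3 SD below the library mean, with starting fluorescence within 5 SD of its mean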;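 also: negative B-score means less thallium flux so channel inhibition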
# KCNQ1 act = potentiators or activators of human KCNQ1 potassium channel | 310,000 tested, 0.35% active | P51787 | AID 2648 | CHO-K1 KCNQ1, thallium flux FluxOR fluorescence; stronger effect = higher value | B-score at 10 µM;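 active = fluorescence ratio B-score, a plate-corrected score, at least three library SD, with initial intensity B-score within 5 SD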
#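 Schedule – 37 °C overnight plating, 90-min dark dye load, 20-min compound pretreatment · System – stable KCNQ1 CHO-K1 line · Probe or stimulus – thallium- and potassium-containing depolarizing buffer · Measured by – kinetic FluxOR fluorescence, 10 s baseline plus 110 s post-stimulus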
# KCNQ1 inh = human KCNQ1 channel inhibition; P51787; CHO-K1 KCNQ1, FluxOR thallium flux fluorescence; stronger effect = higher value; B-score at 10 µM; 310,000 tested, 1.3% active; AID 2642;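 active = compounds whose thallium flux B-score, printed positive for inhibition, exceeds three library SD while starting fluorescence stays within three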;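 also: channel opened by potassium depolarization with thallium stimulus after 20 min compound exposure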
# hERG protect = hERG (human) protection from proarrhythmic block; Q12809; CHO-hERG, FluxOR thallium flux, dofetilide IC70 present; activation (rescue from dofetilide block), less the hit threshold, % at 10 µM; 310,000 tested, 0.51% active; AID 1511;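 active = activation above the mean of controls blocked by dofetilide plus 5 SD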;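 also: thallium influx through hERG after potassium depolarization seen as dye fluorescence rise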
# KCNQ1 inh valid = reconfirmed blocker of the human KCNQ1 potassium channel; shares compounds with KCNQ1 inh; KCNQ1 cell line, FluxOR thallium flux fluorescence; inhibition, % at 10 µM; 1,600 tested, 93% active;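 active = primary screen active, with duplicate mean exceeding buffer control mean plus 3 SD of buffer wells, cut at about 28% in these data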;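 also: 0% = buffer control ratio and 100% = XE991 inhibitor control ratio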
# CHO Tl flux = KCNQ1 inhibitor counter-screen hit in parental CHO cells; AID 588366; 1,600 tested, 21% active; fluorescence ratio (Tl flux) at 10 µM; parental CHO-K1, FluxOR thallium flux fluorescence ratio; stronger effect = lower value; zero means no signal rise above baseline; shares compounds with KCNQ1 inh;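 active = mean of duplicate thallium-flux fluorescence ratios in parental host cells more than 5 SD below the buffer control mean, cut at about 0.38 in these data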;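 also: ratio is peak minus minimum fluorescence divided by baseline fluorescence; actives read low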
# KCNQ1 ephys val = blocks human KCNQ1 current in automated patch clamp; calls only at 10 µM; 490 tested, 20% active; AID 624120; KCNQ1-CHO cells; shares compounds with KCNQ1 inh;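 active = KCNQ1 current drop exceeding 3 SD of negative control wells, seen in both duplicate runs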;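 also: steady state current during a 2 s step from -80 to +40 mV; negative values mean current inhibition and positive values mean potentiation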
# KCNQ2 spec = selectivity of KCNQ1 inhibitors: inhibition of rat KCNQ2 channel; shares compounds with KCNQ1 inh; KCNQ2 cells, FluxOR thallium flux fluorescence; inhibition, % at 10 µM; 1,600 tested, 71% active; AID 651746;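 active = mean percent inhibition of the KCNQ2 thallium signal more than 5 SD above the buffer-only control wells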;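 also: KCNQ2 expressed in CHO cells; 0% = buffer control wells and 100% = XE-991 inhibitor control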
# KCNQ1-KCNE1 inh = human KCNQ1/KCNE1 inhibition in KCNQ1 specificity screen; shares compounds with KCNQ1 inh; KCNQ1/KCNE1 cells, FluxOR thallium flux fluorescence; inhibition, % at 10 µM; 1,600 tested, 77% active; AID 652147;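 active = mean percent inhibition of duplicate wells above the buffer-only control mean plus 3 SD of those controls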;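 also: 0% = buffer only wells and 100% = XE-991 inhibitor control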
# * hit, by the source's call; i = inactive; nt = no result shown; + = active, no number.
SMILES,Kir21 block,KCNK3 block,KCNK9 block,KCNQ1 act,KCNQ1 inh,hERG protect,KCNQ1 inh valid,CHO Tl flux,KCNQ2 spec,KCNQ1-KCNE1 inh,others
O=c1[nH]c(=O)n(-c2ccc(F)cc2)c2c1C(C(F)(F)F)(C(F)(F)F)N=C(c1ccc(F)cc1)N2,0.65,i,i,i,6*,-10,57*,0.52,64%*,i,
CCOC(=O)c1cnc(-n2nc(C)cc2C)nc1NC1CCCCC1,1.8,i,i,i,11*,-32,76*,0.4,108%*,107%*,
CC1Sc2ccc(S(=O)(=O)N3CCC(C(=O)Nc4cccc(Cl)c4)CC3)cc2NC1=O (stereo unspecified),0.75,i,i,i,11*,-10,150*,0.39,129%*,160%*,
Cc1ccc(N2C(=O)c3ccccc3C2C(=O)c2ccc(O)cc2O)cc1 (stereo unspecified),0.92,i,i,i,i,-2,nt,nt,nt,nt,
COc1ccc(CN(C)C(=O)CNC(=O)Cc2cccc3ccccc23)c(OC)c1OC,-0.09,i,i,i,i,-6,nt,nt,nt,nt,
Fc1ccc(CCNC(=S)Nc2ccc(F)c(Cl)c2)cc1,-3.7,i,i,i,9*,-25,48*,0.58,i,i,
Cc1cc(NC(=S)Nc2cccnc2)ccc1Br,-0.05,i,i,i,10*,-24,67*,0.49,i,i,
COc1ccc(CCNc2ncnc3sc(C)cc23)cc1OC,-6.2*,i,i,i,11*,-19,133*,0.44,80%*,82%*,KCNQ1 ephys val=i
CCOC(=O)c1c(C)nc(C(Cl)(Cl)Cl)nc1N,-1.2,i,i,i,8*,-14,86*,0.43,i,88%*,
COc1cc(OC)cc(C(=O)Nc2ccc(-c3nc4ccccc4o3)cc2)c1,0.03,i,i,i,10*,-7,130*,0.4,89%*,69%*,KCNQ1 ephys val=i
Oc1ccc(NCc2cccc(OCc3ccc(F)cc3)c2)cc1,1.5,i,i,i,i,-23,nt,nt,nt,nt,
COc1cccc(CNC(=O)Cc2ccc(S(=O)(=O)N3CCOCC3)s2)c1,0.81,i,i,i,i,-14,nt,nt,nt,nt,
Fc1ccc(-n2nnc(-c3cccnc3)n2)cc1,0.93,i,i,i,i,-1,nt,nt,nt,nt,
Fc1cc(F)cc(NC(=S)N2CCC(c3ccccc3)C2)c1 (stereo unspecified),1.1,i,i,i,i,-11,nt,nt,nt,nt,
COc1ccc(C)cc1NC(=O)CSCc1cc(=O)n2c(C)csc2n1,nt,i,nt,nt,nt,nt,nt,nt,nt,nt,
Cc1ccc2nsnc2c1S(=O)(=O)N1CCN(C)CC1,-0.32,i,i,i,i,-1,nt,nt,nt,nt,
COc1ccc(-c2cn[nH]c2-c2ccc(OCc3ccccc3)cc2O)cc1,0.72,i,-6.7*,i,7*,-9,107*,0.43,91%*,130%*,KCNQ1 ephys val=i
CCc1c(C#N)c(SCCC(=O)Nc2cccc(OC)c2)nc2c1C(=O)CC(C)(C)C2,-1,i,i,i,7*,-17,108*,0.43,99%*,129%*,KCNQ1 ephys val=i
CCCCNc1ccc2c3c(cccc13)C(=O)N(CCCC)C2=O,-8,i,i,i,24*,-13,+,0.011*,i,i,
Cc1c(/C=N/NC(=O)c2ccc(O)cc2)c2ccccn2c1C(=O)c1ccc(F)cc1,0.05,i,i,i,i,-7,nt,nt,nt,nt,
Fc1ccc(CNC(=S)Nc2ccc(OC(F)F)cc2)cc1,-0.15,i,i,i,7*,-8,56*,0.5,i,40%*,
N#Cc1ccc(NC(=O)Nc2cccc(C#N)c2)cc1,0.08,i,i,i,7*,-26,49*,0.49,i,i,
N#CC1(NC(=O)COC(=O)c2cccc(-n3cnnn3)c2)CCCCC1,-1.6,i,i,i,i,-16,nt,nt,nt,nt,
COC(=O)CSC1=NS(=O)(=O)c2ccccc21,-5.8*,i,i,i,8*,-31,100*,0.38*,98%*,141%*,
CCCCn1c(N)c(N(CCOC)C(=O)CSc2ccc([N+](=O)[O-])cc2)c(=O)[nH]c1=O,nt,i,nt,nt,nt,nt,nt,nt,nt,nt,
SMILES,Kir21 block,KCNK3 block,KCNK9 block,KCNQ1 act,KCNQ1 inh,hERG protect,KCNQ1 inh valid,CHO Tl flux,KCNQ2 spec,KCNQ1-KCNE1 inh,others
O=C(c1ccc2c(c1)OCO2)C1CCCN(Cc2cccc(C(F)(F)F)c2)C1 (stereo unspecified),-1.5,i,i,i,7*,-6,88*,0.43,96%*,97%*,KCNQ1 ephys val=i
O=C(CCC1CCCN(C(=O)CCN2CCCCC2=O)C1)NCc1ccccc1F (stereo unspecified),-0.07,i,i,i,i,-4,nt,nt,nt,nt,
O=S(=O)(Nc1c(O)ccc2ccccc12)c1cccc2ccccc12,2.1,i,i,i,11*,-20,32*,0.47,i,90%*,
CC(C)(C)C1CCC2(CC1)C(C#N)=C(SCC(=O)NC1CCCCC1)NC(=O)C2C#N (stereo unspecified),-1.9,i,i,i,9*,-7,72*,0.42,72%*,i,
Cc1ccc(NC(=O)CSc2nc3ccccc3c(=O)n2CCCN2CCCCC2)cc1Cl,-3,i,i,i,7*,-22,85*,0.36*,85%*,84%*,
Cc1cccc(NC(=O)C2CCN(S(=O)(=O)c3c(C)c(C)cc(C)c3C)CC2)n1,0.93,i,i,i,6*,-22,78*,0.4,77%*,177%*,
Cc1ccc(-n2c(-c3ccc(Br)cc3)c[n+]3c2CCc2ccc4cccnc4c2-3)cc1,-14*,-11*,i,i,19*,-43,136*,0.32*,120%*,184%*,
